# From PubChem BioAssay
# Most compounds without a hit are left out; they make up all but 1.7% or so of the library.
# TPT1 inhibitor = Candida albicans TPT1 enzyme inhibitors, primary screen, biochemical, fluorescence polarization; tRNA 2'-phosphotransferase TPT1 (Candida albicans SC5314); recombinant caTPT1, FP RNA substrate dephosphorylation; inhibition, % at 5 µM; 300,000 tested, 0.81% active; AID 1962, 2009;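 active = inhibition above the mean of all tested compounds plus 3 SD, set per screening campaign, cut at about 24% in these data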
# Rpn11 inh = Rpn11 (PSMD14) deubiquitinase inhibitors, primary screen, biochemical, fluorescence polarization, uHTS | 26S proteasome non-ATPase regulatory subunit 14 (Homo sapiens), O00487 | human 26S proteasome, Ub4-pepOG fluorescence polarization; 20S core pre-blocked with epoxomicin | inhibition, % at 20 µM | 360,000 tested, 0.59% active | AID 588493, 2011;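 active = inhibition at 20 µM, scaled to each plate's controls, above about 33%, limit read from the data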
# Target sequence (O00487 whole entry, looked up): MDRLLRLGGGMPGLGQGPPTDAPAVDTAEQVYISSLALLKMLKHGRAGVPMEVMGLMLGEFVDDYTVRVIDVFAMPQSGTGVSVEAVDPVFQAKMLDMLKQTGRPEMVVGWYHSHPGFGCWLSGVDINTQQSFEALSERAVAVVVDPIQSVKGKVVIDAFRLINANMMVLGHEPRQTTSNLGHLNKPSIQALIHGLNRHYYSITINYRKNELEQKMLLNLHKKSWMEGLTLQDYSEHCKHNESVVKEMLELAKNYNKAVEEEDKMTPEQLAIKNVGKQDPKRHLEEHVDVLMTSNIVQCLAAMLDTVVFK
# IDE cell activ = human IDE activators in live cells, primary screen, fluorescence polarization, HEK cells, FAbeta-B substrate; activation, % at 5.96 µM; AID 493087, 2011; 340,000 tested, 0.073% active; FAbeta-B cleavage; 0% vehicle, 100% cell-free pure enzyme wells;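 active = activation above the mean of all tested compounds plus 3 SD, set per screening campaign, cut at about 17% in these data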
# CSN inh = inhibitors of CSN-mediated cullin deneddylation, primary screen, biochemical, fluorescence polarization, uHTS. AID 651999, 2013. inhibition, % at 12.5 µM. Purified CSN, SCF-Nedd8-OG deneddylation. 360,000 tested, 0.38% active. COP9 signalosome complex subunit 5 (Homo sapiens), Q92905;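 active = pattern-corrected inhibition above about 35%, with an unprinted fluorescence ratio check between 0.5 and 1.5, limit read from the data, passing the limit was not always enough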
# Target sequence (Q92905 whole entry, looked up, one chain of several): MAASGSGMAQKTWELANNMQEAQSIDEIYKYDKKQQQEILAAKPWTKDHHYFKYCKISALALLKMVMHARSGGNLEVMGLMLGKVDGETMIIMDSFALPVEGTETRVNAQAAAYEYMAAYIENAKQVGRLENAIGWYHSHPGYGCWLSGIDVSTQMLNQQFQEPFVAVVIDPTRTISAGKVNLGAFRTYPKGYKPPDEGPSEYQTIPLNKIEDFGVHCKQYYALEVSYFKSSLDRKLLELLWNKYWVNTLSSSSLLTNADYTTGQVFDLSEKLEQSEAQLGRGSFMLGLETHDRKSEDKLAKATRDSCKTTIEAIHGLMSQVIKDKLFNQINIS
#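 Material: human Csn5 produced in HEK293T cells; Input: enzyme 0.24 nM; Reagent: SCFSkp2-Nedd8OG substrate at 10 nM final; Dosing: 12.5 µM compound; Incubation: 90 min reaction at room temperature; Detection: fluorescence polarization of the substrate; Evaluation: % inhibition of substrate cleavage by Csn5; Control set: substrate-only high control, full reaction low control.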
# IDE inh = human IDE inhibitors in live cells, primary screen, fluorescence polarization, HEK cells, FAbetaB substrate. Insulin-degrading enzyme (Homo sapiens), P14735. FAbetaB cleavage. inhibition, % at 5.59 µM. 320,000 tested, 0.41% active. AID 434962, 2010;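 active = percent inhibition above the average of all tested compounds plus 3 SD, set per screening campaign, cut at about 16% in these data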;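 also: IDE supplied by intact live HEK cells; FP after avidin binding of uncleaved biotin substrate so inhibition keeps polarization high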
# HNF4A DNA FP = change in binding of human HNF4A to DNA, primary screen, biochemical, fluorescence polarization, FITC-DNA; 1 h; 360,000 tested, 0.3% active; Hepatocyte nuclear factor 4-alpha (Homo sapiens), P41235; activity change, % at 10 µM; in the data active = activity change above about 30%, passing the limit was not always enough
# A number is an active result; i = inactive; nt = not tested or not shown.
SMILES,TPT1 inhibitor,Rpn11 inh,IDE cell activ,CSN inh,IDE inh,HNF4A DNA FP
Cc1ccc(S(=O)(=O)N2CCOCC2)cc1C(=O)N1CCN(S(=O)(=O)c2ccccc2F)CC1,nt,i,i,i,nt,i
CC(C)NC(=O)c1sc2nc3c(c(-c4cccs4)c2c1N)CN(C)CC3,i,i,i,i,i,i
COc1ccc(Cn2c(SCc3ccc(C)cc3)nc3cc(OC)c(OC)cc3c2=N)cc1Cl,i,i,19.9,i,i,i
O=C1NC(=O)/C(=C\c2ccc(OCc3cnc(Cl)s3)cc2)S1,i,i,i,37,i,i
O=C(O)CCCCC1CCSS1 (stereo not given),i,i,i,35.4,i,i
Cc1cn([C@H]2C[C@H](O)[C@@H](CNCc3ccccc3OCCCN3CCOCC3)O2)c(=O)[nH]c1=O,nt,i,nt,i,nt,i
O=C(Nc1ccc(Cl)c([N+](=O)[O-])c1)c1ccc(NCCCN2CCOCC2)c([N+](=O)[O-])c1,i,53.8,i,i,i,i
C#CCOCCOCCOCCNc1nc(N2CCN(C(=O)CCCCCCCCCCNC(=O)[C@H]([C@@H](C)CC)n3cc(CCCCCN)nn3)CC2)nc(N2CCN(C(=O)CCCCCCCCCCNC(=O)[C@H]([C@@H](C)CC)n3cc(CCCCN=C(N)N)nn3)CC2)n1,i,88,51,116,i,i
CCS(=O)(=O)N1N=C(c2cccc(NS(C)(=O)=O)c2)CC1c1ccccc1 (stereo not given),i,nt,i,i,i,i
CNC[C@@H](CC1CCCCC1)NC[C@H](CC(C)C)NCCc1cccc(C(F)(F)F)c1,i,i,21,i,i,i
CC(C)(C)NC(=O)C1(C)CCC(=O)N1C1CCN(Cc2ccccc2)CC1 (stereo not given),nt,i,nt,86,nt,i
Cc1ccc2c(ccc[n+]2CC(=O)c2ccccc2)c1,i,i,i,i,i,i
O=S(=O)(Cc1noc(-c2ccc(Cl)cc2)n1)Cc1ccco1,i,i,nt,38,i,i
COc1cc(Nc2ccn3nc(-c4ccc(F)cc4)cc3n2)cc(OC)c1OC,nt,i,nt,i,nt,i
O=C(Nc1ccc2nc(-c3cccs3)c(-c3cccs3)nc2c1)NC1CC1,i,36.7,i,i,i,i
COC(=O)C[C@@H]1CC[C@H](NC(=O)CC2CC2)[C@@H](CO)O1,nt,nt,nt,i,nt,i
Fc1cc(Cl)cc2ccc(-c3ccccc3)nc12,nt,i,nt,103,nt,i
O=C(N/N=C/c1cc(Cl)cc([N+](=O)[O-])c1O)c1ccc2c(c1)OCO2,i,i,i,i,i,i
Cc1cc(C(=O)NC2CCC(O)CC2)c(C)o1 (stereo not given),nt,i,i,88.6,i,i
O=C(Nc1ccc(OCC(=O)N2CCOCC2)cc1)c1cncc(Br)c1,i,i,i,80,i,i
C[C@H](CO)N1C[C@H](C)[C@@H](CN(C)S(=O)(=O)c2ccc(C#N)cc2)OCc2cn(nn2)CCCC1=O,nt,i,nt,i,nt,i
COc1cc(NC(=O)N2CCNC2=O)cc(C(=O)Nc2cccc(C(F)(F)F)c2)c1,i,i,38,i,i,i
O=C(NCCCN1CCOCC1)c1c(-c2ccccc2)oc2c1C(OCCCCCO)CCC2 (stereo not given),nt,nt,nt,i,nt,i
COc1ccccc1CCC(=O)NNC(=O)Cn1nc(C)cc1C,nt,i,nt,i,nt,i
O=C(N/N=C/c1ccc2c(c1)OCO2)c1ccc(COCC(F)(F)C(F)F)cc1,i,42,i,i,i,i
SMILES,TPT1 inhibitor,Rpn11 inh,IDE cell activ,CSN inh,IDE inh,HNF4A DNA FP
O=C(NC1CCCC1)C1c2ccccc2OCC(=O)N1Cc1ccco1 (stereo not given),nt,nt,nt,i,nt,i
COc1ccc(Cn2c(SCc3cc(C)ccc3C)nc3cc(OC)c(OC)cc3c2=N)cc1,i,i,26.6,i,i,i
COC(=O)c1ccc(-c2ccco2)n1Cc1ccccc1Cl,i,i,i,49,i,i
O=C(C[n+]1ccc(CCSc2ccc(F)cc2)cc1)c1ccccc1,i,82,i,105,i,i
Cc1cccc(C(=O)NNC2=CC(=O)CC(C)(C)C2)c1O,i,i,i,i,i,i
COc1ccc(C(=O)N/N=C/c2sc(N3CCOCC3)nc2-c2ccccc2)cc1OC,i,i,i,i,i,i
Cc1ccc(C2=NN(S(C)(=O)=O)C(c3ccc4c(c3)OCO4)C2)cc1 (stereo not given),i,i,i,i,i,50.8
COc1cc(C2C(C#N)=C(N)Oc3c2oc(CO)cc3=O)ccc1OC(C)C (stereo not given),i,i,i,i,i,i
Cc1c(C(=O)NCc2ccccc2C(F)(F)F)sc(=O)n1Cc1ccccc1C#N,nt,i,nt,i,nt,i
